Data on eleven molecules can be found in ChEMBL document CHEMBL4342502, “Synthesis and Antichlamydial Activity of Molecules Based on Dysregulators of Cylindrical Proteases” (J Med Chem, 2020).

Active and inactive are the calls of the source. The calls are words filed in the database; no cut-off is given here.

Series [1] relates to Acinetobacter baumannii. In words: Antibacterial activity against Acinetobacter baumannii ATCC 19606 assessed as bacterial growth inhibition at 32 ug/ml measured after 16 hrs by broth microdilution method. The class given is functional, organism-based. To be noted: ATCC 19606 = CIP 70.34 = JCM 6841. A general note: Broth dilution looks for growth in wells or tubes with falling amounts of substance.

Series [2] has as its system Staphylococcus aureus. In words: Antibacterial activity against Staphylococcus aureus JE2 assessed as bacterial death up to 256 ug/ml measured after 16 hrs by broth microdilution method. The class given is functional, organism-based. The method, boiled down: (§1)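 Broth microdilution in Mueller Hinton broth, triplicate. Direct colony suspension at 1.5 x 10^8 CFU/mL diluted to ~10^5 CFU/mL. Serial dilutions made from DMSO stocks at 1 mg/mL; vancomycin positive control, blank medium negative control. Incubated 16 h at optimum temperature. MIC is the lowest concentration without visible growth at 600 nm; mean of triplicate determinations.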

The test system of series [3] is Staphylococcus aureus. In words: Antibacterial activity against Staphylococcus aureus JE2 assessed as bacterial growth inhibition at 32 ug/ml measured after 16 hrs by broth microdilution method. The class given is functional, organism-based. The method, boiled down:
as §1

Series [4] has as its system Klebsiella pneumoniae. Nature of the series: Antibacterial activity against Klebsiella pneumoniae ATCC 700603 assessed as bacterial growth inhibition at 32 ug/ml measured after 16 hrs by broth microdilution method. The class given is functional, organism-based.
Series [5] deals with Staphylococcus aureus. In words: Antibacterial activity against methicillin-resistant Staphylococcus aureus ATCC 43300 assessed as bacterial growth inhibition at 32 ug/ml measured after 16 hrs by broth microdilution method. The class given is functional, organism-based.
For series [6], the system named is Candida albicans. In words: Antifungal activity against Candida albicans ATCC 90028 assessed as fungal growth inhibition at 32 ug/ml measured after 16 hrs by broth microdilution method. The class given is functional, organism-based.
The subject of series [7] is Pseudomonas aeruginosa. Nature of the series: Antibacterial activity against Pseudomonas aeruginosa ATCC 27853 assessed as bacterial growth inhibition at 32 ug/ml measured after 16 hrs by broth microdilution method. The class given is functional, organism-based.
The subject of series [8] is Escherichia coli. Nature of the series: Antibacterial activity against Escherichia coli ATCC 25922 assessed as bacterial growth inhibition at 32 ug/ml measured after 16 hrs by broth microdilution method. The class given is functional, organism-based.
The subject of series [9] is Escherichia coli. In words: Antibacterial activity against Escherichia coli K12 assessed as bacterial growth inhibition at 32 ug/ml measured after 16 hrs by broth microdilution method. The class given is functional, organism-based. To be noted: K-12. The method, boiled down:
as §1

Series [10] has as its system Cryptococcus neoformans. Nature of the series: Antifungal activity against Cryptococcus neoformans var. grubii H99 ATCC […] as fungal growth inhibition at 32 ug/ml measured after 16 hrs by broth microdilution method. The following applies: var. grubii H99 ATCC 208821. The class given is functional, organism-based.
Series [11] deals with Escherichia coli. Nature of the series: Antibacterial activity against Escherichia coli K12 assessed as bacterial death up to 256 ug/ml measured after 16 hrs by broth microdilution method. The class given is functional, organism-based. To be noted: K-12. The method, boiled down: as §1
For series [12], the target named is ATP-dependent Clp protease proteolytic subunit (Escherichia coli (strain K12)) (UniProt P0A6G7). Nature of the series: Activation of recombinant Escherichia coli ClpP assessed as induction of casein degradation at 0.1 to 1 uM using FITC-labelled casein as substrate pretreated with enzyme for 30 mins followed by substrate addition and measured every 3 mins for 3 hrs in absence of AAA+ chaperone by fluorescence based tecan-plate reader assay. The method, boiled down:
(§2)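 Recombinant C-terminal His6-tagged ClpP, expressed in a clpAPX-null E. coli strain and purified (mammalian ClpP without mitochondrial signal, codon-optimized). ClpP at 1 or 0.1 μM (E. coli), 1 μM (human, mouse) or 6 μM (chlamydial ClpP1 and ClpP2) preincubated with compound or DMSO, 30 min, 32 °C, in HEPES pH 7.6/KCl/MgCl2/DTT/glycerol buffer. 20 μM FITC-casein then added. Fluorescence (ex 490/em 525 nm) read every 3 min for 3 h. At least three runs on at least two protein preparations.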

Series [13] in a line: Activation of recombinant mouse C-terminal 6xHis-tagged ClpP expressed in Escherichia coli assessed as induction of casein degradation at 0.1 to 1 uM using FITC-labelled casein as substrate pretreated with enzyme for 30 mins followed by substrate addition and measured every 3 mins for 3 hrs in absence of AAA+ chaperone by fluorescence based tecan-plate reader assay. Summed up:
as §2

Series [14] concerns Chlamydia trachomatis. Nature of the series: Anti-chlamydial activity against Chlamydia trachomatis Serovar LGV-L2 infected in Hep2 cells assessed as inhibition of chlamydial inclusion at 50 ug/ml treated at 8 hrs post infection and measured at 24 hrs post-infection by immunofluorescence assay. The class given is functional, organism-based. The method, boiled down: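 HEp-2 cells infected with C. trachomatis serovar L2. Compounds at 50 μg/mL added 8 hpi; inclusion number and size assessed by immunofluorescence at 24 hpi against untreated cells. Cell morphology and viability checked by phase-contrast microscopy.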

A short description of series [15]: Activation of recombinant human C-terminal 6xHis-tagged ClpP expressed in Escherichia coli assessed as induction of casein degradation at 0.1 to 1 uM using FITC-labelled casein as substrate pretreated with enzyme for 30 mins followed by substrate addition and measured every 3 mins for 3 hrs in absence of AAA+ chaperone by fluorescence based tecan-plate reader assay. Summed up: as §2

Series [16] is described as follows: Toxicity in Drosophila melanogaster assessed as survival rate at 0.25 to 1 mM. To be noted: 1000 µM. The method, boiled down: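 Drosophila SMART assay using third-instar larvae (72 ± 4 h) from ST and HB crosses. Larvae exposed in hydrated instant mashed-potato medium at 0.25, 0.5 and 1.0 mM final. Vehicle control: water with 1% Tween-80 and 3% ethanol. Survival of treated groups compared statistically with the vehicle control.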

The nature of series [17]: Mutagenicity in Drosophila melanogaster somatic cells assessed as frequency of clone formation in HB crosses at 0.25 to 1 mM by SMART assay. The following applies: 1000 µM. The class given is ADME. The method, boiled down: (§3)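 Drosophila SMART wing-spot assay, ST and HB crosses. Third-instar larvae (72 ± 4 h) placed on hydrated instant mashed potato medium containing compound at 0.25, 0.5 or 1.0 mM final. Negative control: water with 1% Tween-80 and 3% ethanol. Statistics by Frei and Würgler two-sided U test, P≤0.05.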

Series [18] in a line: Mutagenicity in Drosophila melanogaster somatic cells assessed as frequency of clone formation in ST crosses at 0.25 to 1 mM by SMART assay. The following applies: 1000 µM. The class given is ADME. The method, boiled down:
as §3

Series [19] has as its system Chlamydia trachomatis. Nature of the series: Anti-chlamydial activity against Chlamydia trachomatis Serovar LGV-L2 infected in Hep2 cells assessed as reduction in chlamydial infectivity by measuring decrease in inclusion forming units at 50 ug/ml treated at 8 hrs post-infection and 24 hrs later re-infecting fresh Hep2 cells monolayer with infected cells and measured at 24 hrs post re-infection by immunofluorescence staining based microscopy analysis. The class given is functional, organism-based. The method, boiled down:
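HEp-2 cells in DMEM with 10% FBS, infected with C. trachomatis L2 at MOI 1. Compounds added 8 hpi in triplicate; DMSO stocks at 50 mg/mL. At 24 hpi lysates collected in sucrose storage medium, frozen at −80 °C, and used to infect fresh HEp-2 monolayers in 10-fold dilutions. After 24 h, stained with goat anti-MOMP and Alexa488 secondary. Inclusions counted in 15 fields at 20x; IFU = mean count per field corrected for dilution.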

Sequence of ATP-dependent Clp protease proteolytic subunit (Escherichia coli (strain K12)) (P0A6G7 whole entry): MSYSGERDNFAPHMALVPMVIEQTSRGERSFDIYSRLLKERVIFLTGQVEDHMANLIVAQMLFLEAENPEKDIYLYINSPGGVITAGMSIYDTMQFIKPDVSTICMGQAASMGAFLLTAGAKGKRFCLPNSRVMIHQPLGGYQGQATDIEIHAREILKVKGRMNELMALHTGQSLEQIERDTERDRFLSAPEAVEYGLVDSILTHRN

As to `NCCBr`, the inhibition entry in series [1], in series [3], in series [4], in series [5], in series [6] and in series [7] was “inactive” each time. The inhibition result in [8], in series [9] and in [10] was “inactive” each time. Moreover, the outcome in series [2] and in [11] was inactive.

As to `CC(C)(C(=O)NCCSc1ccccc1Cl)S(=O)(=O)c1ccccc1`, the result in [12] was inactive. Also, the Activity result in series [13] and in [15] was “Not Active” throughout. In addition, the inhibition entry in [14] is “inactive”.

Consider `CC(C)(C(=O)N1CCN(Cc2cccc(Cl)c2)CC1)S(=O)(=O)c1ccc(C(F)(F)F)cn1`, for which the inhibition entry in series [1], in series [3], in [4], in [5], in series [6] and in series [7] was “inactive” each time. For the same molecule, the inhibition result in series [8], in series [9] and in [10] was “inactive” each time. The Activity result in series [16], in series [17] and in series [18] was “Non-Toxic” throughout. Moreover, the inhibition entry in [14] and in [19] was “Active” in each case.

Take `Cc1ccccc1N1CCN(C(=O)C(C)(C)S(=O)(=O)c2ccc(C(F)(F)F)cn2)CC1`: the inhibition result in series [1], in series [3], in series [4], in series [5], in series [6] and in series [7] was “inactive” in each case. The inhibition entry in series [8], in [9] and in [10] was “inactive” in each case. The result in [2] and in [11] was inactive. The inhibition entry in series [14] and in series [19] was “Active” throughout.

Regarding `CC(C)(C(=O)NCCOc1ccc(Cl)cc1)S(=O)(=O)c1ccc(C(F)(F)F)cn1`, the inhibition result in [1], in [3], in series [4], in series [5], in series [6] and in series [7] was “inactive” in each case. Further, the inhibition result in [14], in series [8], in series [9] and in [10] was “inactive” throughout.

As for `CC(C)(C(=O)N1CCN(c2ccccc2)CC1)S(=O)(=O)c1ccc(C(F)(F)F)cn1`, the inhibition entry in series [1], in series [3], in series [4], in series [5], in series [6] and in series [7] was “inactive” each time. Moreover, the inhibition entry in series [14], in series [8], in [9] and in series [10] was “inactive” throughout.

As for `CC(C)(C(=O)NCCCc1ccccc1)S(=O)(=O)c1ccccn1`, the inhibition result in series [1], in series [3], in [4], in series [5], in series [6] and in series [7] was “inactive” in each case. Also, the inhibition entry in series [14], in [8], in series [9] and in series [10] was “inactive” in each case.

As to `CC(C)(C(=O)NCCOc1ccccc1Cl)S(=O)(=O)c1ccc(C(F)(F)F)cn1`, the inhibition entry in series [1], in [3], in series [4], in series [5], in [6] and in [7] was “inactive” each time. The inhibition entry in [8], in series [9] and in series [10] was “inactive” each time. Moreover, the result in [2] and in [11] was inactive. The inhibition entry in series [14] was “Active”.

`COc1cccc(N2CCN(C(=O)C(C)(C)S(=O)(=O)c3ccc(C(F)(F)F)cn3)CC2)c1`: the inhibition entry in [1], in [3], in [4], in series [5], in series [6] and in [7] was “inactive” throughout. For the same molecule, the inhibition entry in [8], in series [9] and in series [10] was “inactive” in each case. For the same molecule, in series [14], the inhibition entry was “Active”.

With `CC(C)(C(=O)NCCOc1ccccc1Cl)S(=O)(=O)c1ccc(C(F)(F)F)cc1`, the inhibition result in [1], in series [3], in [4], in [5], in [6] and in series [7] was “inactive” in each case. Moreover, the inhibition entry in series [8], in series [9] and in series [10] was “inactive” each time. Besides, the inhibition entry in series [14] is “Active”.

Regarding `CC(C)(C(=O)NCCOc1ccccc1Cl)S(=O)(=O)c1ccccc1`, the inhibition entry in [1], in series [3], in [4], in series [5], in series [6] and in series [7] was “inactive” in each case. The inhibition result in series [14], in series [8], in [9] and in series [10] was “inactive” throughout. Moreover, the Activity entry in series [16] is on record as “Non-Toxic”.
